# According to article PMC8052299 (Biochemical pharmacology, 2021):
# Where two headings read alike, the source gives them in different places.
# Legend:
# J-Lat 10.6 cells [1] = experiment: LRA-induced provirus expression; type: cell-based
# OM-10.1 cells = experiment: TNFα-induced provirus expression; type: cell-based; details: for EC50: 24 h, read-out: TNFα EC50, inhibition of provirus expression
# Procedure, shortened: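 OM-10.1 cells seeded at 200,000 cells/well and co-treated with 1 ng/mL TNFα plus test compound or 0.1% DMSO for 24 h. Cells were fixed, permeabilized, stained for intracellular p24Gag (KC57-RD1) and scored on live-gated cells by flow cytometry. EC50s were derived after normalizing to TNFα-only controls.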
# CDK9/cyclin T1 = CDK9/cyclin T1 (Homo sapiens, UniProt P50750); experiment: CDK9 kinase activity assay; type: biochemical
# [2] = Viability of uninfected PBMCs; type: cell-based, human; details: human, CC50, uninfected PBMCs, Viacount dye
# [3] = system: Tat-dependent transactivation; experiment: Tat-transactivated mCherry expression in JurTat cells; type: cell-based; details: for effect on ratio of mCherry:Dendra fluorescence: up to 30 μM
# Procedure, shortened: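 JurTat cells (Tat-Dendra plus HIV LTR-mCherry) were induced with 500 ng/mL doxycycline and seeded at 200,000 cells/well with test compound or 0.1% DMSO. After 24 h, Tat-Dendra and mCherry were measured by flow cytometry. Values are percent positive cells and mCherry:Dendra fluorescence ratio, expressed relative to 0.1% DMSO-treated cells.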
# HIV-1NL4.3 = experiment: HIV replication assay in PBMCs; type: cell-based; details: for HIV replication suppressed: day 6
# class I and II HDAC = experiment: Cellular HDAC activity assay; type: cell-based; details: for IC50: read-out: HDAC Inhibition IC50, Jurkat cells, 90 min, HDAC-Glo I/II
# J-Lat 10.6 cells [4] = type: cell-based; details: for GFP expression 24 hours after washing, % of vehicle-treated control cells: washed, 24 h drug-free
# J-Lat 9.2 cells = experiment: LRA-induced provirus expression; type: cell-based; details: for stimulation of GFP expression: J-Lat 9.2, data not shown; for GFP expression induced, % of cells: LRA only
# PBMCs = experiment: Viability of uninfected PBMCs; type: cell-based, human; details: 6 days; for CC50: Viacount dye; for toxicity: up to 30 μM
# Jurkat cells = experiment: Jurkat cell viability, 24 h; type: cell-based; details: 30 μM
# [5] = system: Tat-dependent transactivation; experiment: HIV Tat-induced GFP expression in CEM-GXR cells; type: cell-based, HIV-1
# [6] = J-Lat 10.6, 24 h, read-out: HMBA EC50, inhibition of provirus expression
# [7] = J-Lat 10.6, 24 h, read-out: JQ1 EC50, inhibition of provirus expression
# [8] = J-Lat 10.6, 24 h, read-out: TNFα EC50, inhibition of provirus expression
# [9] = 15 μM, JurTat + 500 ng/mL Dox, 24 h
# [10] = J-Lat 9.2, 24 h, read-out: Panobinostat EC50, inhibition of provirus expression
# [11] = J-Lat 9.2, 24 h, read-out: Prostratin EC50, inhibition of provirus expression
# [12] = J-Lat 9.2, 24 h, read-out: TNFα EC50, inhibition of provirus expression
# CDK9/cyclin T1, sequence (P50750 whole entry): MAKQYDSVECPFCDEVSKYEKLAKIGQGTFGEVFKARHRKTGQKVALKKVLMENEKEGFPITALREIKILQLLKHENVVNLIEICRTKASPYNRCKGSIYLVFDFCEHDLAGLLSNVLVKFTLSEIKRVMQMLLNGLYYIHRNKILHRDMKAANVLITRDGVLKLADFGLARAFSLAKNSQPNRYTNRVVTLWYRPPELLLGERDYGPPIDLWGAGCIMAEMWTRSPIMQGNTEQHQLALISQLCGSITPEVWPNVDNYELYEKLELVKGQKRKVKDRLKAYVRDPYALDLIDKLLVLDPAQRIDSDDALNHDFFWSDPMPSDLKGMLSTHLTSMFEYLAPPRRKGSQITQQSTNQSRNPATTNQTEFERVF
# CDK9/cyclin T1, sequence (O60563 whole entry partner): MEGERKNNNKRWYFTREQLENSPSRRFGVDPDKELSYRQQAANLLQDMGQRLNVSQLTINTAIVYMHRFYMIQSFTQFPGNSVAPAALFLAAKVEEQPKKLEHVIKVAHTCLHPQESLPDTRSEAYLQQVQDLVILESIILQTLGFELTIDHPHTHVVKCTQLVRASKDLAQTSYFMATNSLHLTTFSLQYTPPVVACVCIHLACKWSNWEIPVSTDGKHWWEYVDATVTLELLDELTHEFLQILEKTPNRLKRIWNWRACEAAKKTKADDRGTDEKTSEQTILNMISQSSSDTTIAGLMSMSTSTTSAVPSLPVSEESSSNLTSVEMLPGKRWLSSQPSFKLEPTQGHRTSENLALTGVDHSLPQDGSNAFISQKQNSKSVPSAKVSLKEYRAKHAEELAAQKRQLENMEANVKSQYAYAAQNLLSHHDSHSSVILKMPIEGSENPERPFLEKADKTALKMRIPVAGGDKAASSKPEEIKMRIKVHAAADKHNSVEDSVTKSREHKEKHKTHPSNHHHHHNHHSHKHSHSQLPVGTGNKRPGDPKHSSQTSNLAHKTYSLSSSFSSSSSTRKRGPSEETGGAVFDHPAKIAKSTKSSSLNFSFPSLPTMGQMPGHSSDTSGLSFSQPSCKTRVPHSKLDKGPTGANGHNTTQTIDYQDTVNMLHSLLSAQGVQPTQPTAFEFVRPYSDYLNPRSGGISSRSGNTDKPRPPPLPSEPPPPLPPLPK
Compound,EC50 (J-Lat 10.6 cells [1]; [6]),EC50 (J-Lat 10.6 cells [1]; [7]),EC50 (J-Lat 10.6 cells [1]; [8]),EC50 (OM-10.1 cells),IC50 (CDK9/cyclin T1),CC50 at 6 days [2],"HDAC activity inhibited (class I and II HDAC; 10 μM, Jurkat)",IC50 (class I and II HDAC),"GFP expression 24 hours after washing, % of vehicle-treated control cells (J-Lat 10.6 cells [4]; 10 μM for 21 days, J-Lat 10.6)",EC50 (J-Lat 9.2 cells; [10]),EC50 (J-Lat 9.2 cells; [11]),EC50 (J-Lat 9.2 cells; [12]),also measured
"O=c1cc(-c2ccc(O)cc2)oc2cc(O)cc(O)c12 [Apigenin, apigenin]",5.2 ± 0.8 µM,7.2 ± 1.1 µM,6.2 ± 0.3 µM,4.1 ± 0.8 µM,0.21 ± 0.1 µM,19.8 ± 6.5 µM,19.4 ± 5.4%,47.2 ± 6.7 µM,80.6 ± 80.5%,4.1 ± 0.4 µM,7.3 ± 1.1 µM,5.6 ± 0.6 µM,"Dendra, % of fluorescence in cells treated with only Dox ([3]; 15 μM, JurTat): 39.9%; mCherry, % of fluorescence in cells treated with only Dox ([3]; 15 μM, JurTat): 13.7%; residual mCherry fluorescence as % of residual Dendra fluorescence ([3]; 15 μM, JurTat): 34.3%; Dendra expression, % of cells [3, 9]: 17.4 ± 6.5%; mCherry expression, % of cells [3, 9]: 1.8 ± 0.7%; EC50, mCherry:Dendra fluorescence ratio ([3]; JurTat + 500 ng/mL Dox, 24 h): 14.5 ± 1.5 µM; Selectivity Index (CC50/EC50) (HIV-1NL4.3): 4.0"
"COc1cc(F)ccc1-c1ncnc(Nc2cccc(C[S@](C)(=N)=O)c2)n1 [Atuveciclib, atuveciclib, reference compound]",1.8 ± 0.1 µM,2.4 ± 0.2 µM,4.3 ± 0.2 µM,1.8 ± 0.09 µM,,24.7 ± 4.9 µM,11.3 ± 12.9%,> 90 µM,53.0 ± 0.8%,3.6 ± 0.8 µM,1.8 ± 0.1 µM,1.7 ± 0.2 µM,"CC50 (PBMCs): 24.4 ± 1.5 µM; HDAC activity inhibited (class I and II HDAC; 90 μM, Jurkat): 29.7 ± 14.3%; viability reduced vs 0.1% DMSO (Jurkat cells): 61.3 ± 2.6%; GFP expression 11 days following wash-out (J-Lat 10.6 cells [4]; 10 μM for 21 days, J-Lat 10.6): returned to those of untreated controls; GFP expression before wash-out, % of untreated cells (J-Lat 10.6 cells [4]; 10 μM, 21 days, J-Lat 10.6): 3.4 ± 0.7%; spontaneous GFP production abolished (J-Lat 10.6 cells [4]; 10 μM, after 9 days, J-Lat 10.6): > 95%; duration of reinforced latency following withdrawal in vitro (J-Lat 10.6 cells [4]; J-Lat 10.6, after 21 days' treatment): 9 days"
"O=c1cc(-c2ccccc2)oc2cc(O)cc(O)c12 [Chrysin, chrysin]",6.7 ± 1.4 µM,7.7 ± 1.5 µM,6.3 ± 0.7 µM,4.7 ± 0.3 µM,0.021 ± 0.01 µM,> 30 µM,37.9 ± 7.7%,24 ± 4.8 µM,70.9 ± 65.6%,2.8 ± 0.4 µM,4.3 ± 1.2 µM,4 ± 0.4 µM,"toxicity (PBMCs): no toxicity was observed; Selectivity Index (CC50/EC50) (HIV-1NL4.3): > 3.3; provirus expression inhibited (J-Lat 9.2 cells; 3 μM, J-Lat 9.2, 10 ng/mL TNFα): 22.5 ± 24.9%; provirus expression inhibited (J-Lat 9.2 cells; 10 μM, J-Lat 9.2, 10 ng/mL TNFα): 88.3 ± 8.8%"
"CC(=O)NCCCCCCNC(C)=O [HMBA, reference compound]",,,,,,,,,,,,,"GFP production, % of cells (J-Lat 10.6 cells [1]; J-Lat 10.6, 10 mM, LRA only): 34.6 ± 1.4%; stimulation of GFP expression (J-Lat 9.2 cells): did not stimulate GFP expression"
"Cc1sc2c(c1C)C(c1ccc(Cl)cc1)=N[C@@H](CC(=O)OC(C)(C)C)c1nnc(C)n1-2 [JQ1, reference compound]",,,,,,,,,,,,,"GFP production, % of cells (J-Lat 10.6 cells [1]; J-Lat 10.6, 10 μM, LRA only): 35.9 ± 2.0%; stimulation of GFP expression (J-Lat 9.2 cells): did not stimulate GFP expression"
"O=c1cc(-c2ccc(O)c(O)c2)oc2cc(O[C@@H]3O[C@H](CO)[C@@H](O)[C@H](O)[C@H]3O)cc(O)c12 [L7G, luteolin-7-glucoside]",,,,,,,,> 90 µM,,,,,"EC50 (J-Lat 10.6 cells [1]; read-out: HMBA EC50, inhibition of provirus expression, J-Lat 10.6, 10 mM HMBA, 24 h, GFP): 10.1 ± 3.5 µM; EC50 (J-Lat 10.6 cells [1]; read-out: JQ1 EC50, inhibition of provirus expression, J-Lat 10.6, 10 μM JQ1, 24 h, GFP): 16.4 ± 3.3 µM; EC50 (J-Lat 10.6 cells [1]; read-out: TNFα EC50, inhibition of provirus expression, J-Lat 10.6, 10 ng/mL TNFα, 24 h, GFP): 11.9 ± 0.5 µM; EC50 (OM-10.1 cells; OM-10.1, 1 ng/mL TNFα, p24Gag): 10.3 ± 1.2 µM; CDK9 IC50 fold higher than aglycone analogue luteolin (CDK9/cyclin T1): 96 fold; IC50 (CDK9/cyclin T1; read-out: CDK9 inhibition IC50, purified CDK9/cyclin T1, 10 μM ATP, ADP-Glo): 6.9 ± 3.9 µM; CC50 (PBMCs): 18.3 ± 2.5 µM; effect on ratio of mCherry:Dendra fluorescence ([3]; JurTat): neither naringenin nor L7G substantially affected the ratio; HIV replication suppressed (HIV-1NL4.3; 1 μM): 26.3 ± 24.8%; HIV replication suppressed (HIV-1NL4.3; 10 μM): 77.3 ± 32.7%; spontaneous latency reversal (J-Lat 10.6 cells [4]; 10 μM, 21 days, J-Lat 10.6): highly variable, but not inhibited; EC50 (J-Lat 9.2 cells; read-out: Panobinostat EC50, inhibition of provirus expression, J-Lat 9.2, 0.1 μM panobinostat, 24 h, GFP): 4.3 ± 0.4 µM; EC50 (J-Lat 9.2 cells; read-out: Prostratin EC50, inhibition of provirus expression, J-Lat 9.2, 10 μM prostratin, 24 h, GFP): 17.3 ± 2.2 µM; EC50 (J-Lat 9.2 cells; read-out: TNFα EC50, inhibition of provirus expression, J-Lat 9.2, 10 ng/mL TNFα, 24 h, GFP): 4.5 ± 0.6 µM; EC50 ([5]; read-out: Tat-dependent transactivation EC50, pCMV-Tat-transfected CEM-GXR cells, GFP, 24 h): > 30 µM; inhibition of Tat-induced GFP expression ([5]; up to 30 μM, CEM-GXR): unable to inhibit GFP expression"
"O=c1cc(-c2ccc(O)c(O)c2)oc2cc(O)cc(O)c12 [Luteolin, luteolin]",26.5 ± 5.8 µM,15.4 ± 1.5 µM,13.6 ± 0.8 µM,10.3 ± 0.6 µM,0.072 ± 0.03 µM,13.9 ± 5.9 µM,10.1 ± 1.6%,> 90 µM,79.9 ± 26.6%,6.8 ± 0.8 µM,20.6 ± 2.6 µM,7.6 ± 0.6 µM,"EC50, mCherry:Dendra fluorescence ratio ([3]; JurTat + 500 ng/mL Dox, 24 h): 9.5 ± 1.5 µM; Selectivity Index (CC50/EC50) (HIV-1NL4.3): 1.1; HDAC activity inhibited (class I and II HDAC; 100 μM, Jurkat): 42.6 ± 9.5%"
"O=C1C[C@@H](c2ccc(O)cc2)Oc2cc(O)cc(O)c21 [Naringenin, naringenin, reference compound]",> 30 µM,> 30 µM,> 30 µM,> 30 µM,> 30 µM,> 30 µM,,88.7 ± 32.1 µM,,> 30 µM,> 30 µM,> 30 µM,"inhibition of LRA-induced provirus expression (J-Lat 10.6 cells [1]; J-Lat 10.6, TNFα, JQ1, HMBA): did not inhibit any LRA-induced provirus expression; inhibition of TNFα-induced provirus expression (OM-10.1 cells; OM-10.1, 1 ng/mL TNFα): no inhibition was observed; toxicity (PBMCs): No toxicity was observed; effect on ratio of mCherry:Dendra fluorescence ([3]; JurTat): neither naringenin nor L7G substantially affected the ratio; antiviral activity (HIV-1NL4.3; up to 30 μM): no antiviral activity was observed"
"Cc1[nH]c2ccccc2c1CCNCc1ccc(/C=C/C(=O)NO)cc1 [panobinostat, reference compound]",,,,,,,,,,,,,"cellular HDAC activity reduced (class I and II HDAC; 0.1 μM, Jurkat): 88.0 ± 10.9%; GFP expression induced, % of cells (J-Lat 9.2 cells; J-Lat 9.2, 0.1 μM, 24 h): 10.8 ± 1.4%"
"CC(=O)O[C@@]12C[C@@H](C)[C@@]3(O)[C@@H](C=C(CO)C[C@]4(O)C(=O)C(C)=C[C@@H]34)[C@@H]1C2(C)C [prostratin, reference compound]",,,,,,,,,,,,,"GFP expression induced, % of cells (J-Lat 9.2 cells; J-Lat 9.2, 10 μM, 24 h): 10.7 ± 2.7%"
TNFα,,,,,,,,,,,,,"GFP-positive cells induced (J-Lat 10.6 cells [1]; J-Lat 10.6, 10 ng/mL, 24 h, LRA only): 80.3 ± 2.6%; p24Gag production induced, % of live-gated cells (OM-10.1 cells; OM-10.1, 1 ng/mL): 90.6 ± 4.0%; GFP expression induced, % of cells (J-Lat 9.2 cells; J-Lat 9.2, 10 ng/mL, 24 h): 10.4 ± 1.7%"
